This note sets out measurements from ChEMBL document CHEMBL1649154, “Antibiotic susceptibility and characteristics of Neisseria meningitidis isolates from the African meningitis belt, 2000 to 2006: phenotypic and genotypic perspectives” (2009).

In brackets after ≈: the same amount, converted by molar mass. Bounds are passed on as bounds.

Assay type in all cases: functional
Assay [1] relates to Neisseria meningitidis. Briefly: Antibacterial activity against Beta-lactamase-negative Neisseria meningitidis assessed as percent intermediate isolates by Etest method. In short, it runs like this:
(§1)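 Serogroup A reference strain OR173/87 included for quality control. Isolates were classed susceptible, intermediate or resistant using breakpoints drawn from several organizations.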

In assay [2] the test system is Neisseria meningitidis. Briefly: Antibacterial activity against Beta-lactamase-negative Neisseria meningitidis by Etest method.
Assay [3] deals with Neisseria meningitidis. Kind of assay: Antibacterial activity against Beta-lactamase-negative Neisseria meningitidis assessed as percent resistant isolates by Etest method. In short, it runs like this: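 Isolates were classed resistant using breakpoints drawn from several organizations. Serogroup A reference strain OR173/87 was included for quality control.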
The subject of assay [4] is Neisseria meningitidis. Briefly: Antibacterial activity against Beta-lactamase-negative Neisseria meningitidis assessed as percent susceptible isolates by Etest method. In short, it runs like this: as §1

For orientation: MIC50 means the lowest concentration that inhibits either 50% of growth or 50% of the strains tested, depending on the study. Low readings indicate higher susceptibility, high ones lower susceptibility. One may read the MIC90 as the lowest concentration that inhibits either 90% of growth or 90% of the strains tested, depending on the study. What is called MIC is the least concentration at which growth counts as inhibited. A low value points to greater potency.

With `Nc1ccc(S(=O)(=O)Nc2ncccn2)cc1` [SULFADIAZINE], the Activity is 6% in the assay with Neisseria meningitidis [1], 94% with Neisseria meningitidis [3] and 0% in the assay on Neisseria meningitidis [4]. The MIC50 in the assay with Neisseria meningitidis [2] is greater than 256 µg/mL. Also, the MIC90 against Neisseria meningitidis [2] is greater than 256 µg/mL.

Regarding `CC[C@H]1OC(=O)[C@H](C)[C@@H](O[C@H]2C[C@@](C)(OC)[C@@H](O)[C@H](C)O2)[C@H](C)[C@@H](O[C@@H]2O[C@H](C)C[C@H](N(C)C)[C@H]2O)[C@](C)(O)C[C@@H](C)C(=O)[C@H](C)[C@@H](O)[C@]1(C)O` [ERYTHROMYCIN], the Activity in the assay with Neisseria meningitidis [1] is reported as 0%. For the same compound, in the assay on Neisseria meningitidis [2], the lowest concentration to inhibit growth (MIC) was 0.032 µg/mL (≈ 0.0436 µM), the MIC50 is 0.75 µg/mL (≈ 1.02 µM) and the MIC90 is 1 µg/mL (≈ 1.36 µM). The Activity in the assay with Neisseria meningitidis [3] was determined as 74%. Also, the Activity in the assay with Neisseria meningitidis [4] is recorded as 26%.

Regarding `CO[C@H]1/C=C/O[C@@]2(C)Oc3c(C)c(O)c4c(O)c(c(/C=N/N5CCN(C)CC5)c(O)c4c3C2=O)NC(=O)/C(C)=C\C=C\[C@H](C)[C@H](O)[C@@H](C)[C@@H](O)[C@@H](C)[C@H](OC(C)=O)[C@@H]1C` [RIFAMPIN], the Activity in the assay with Neisseria meningitidis [1] is reported as 1%; with Neisseria meningitidis [3] it was 0%; in the assay with Neisseria meningitidis [4] it was 99%. In the assay on Neisseria meningitidis [2], the MIC50 was 0.064 µg/mL (≈ 0.0778 µM). Moreover, the MIC90 against Neisseria meningitidis [2] turned out to be 0.125 µg/mL (≈ 0.152 µM).

Take `CC1(C)S[C@@H]2[C@H](NC(=O)COc3ccccc3)C(=O)N2[C@H]1C(=O)O` [PENICILLIN V]: the Activity with Neisseria meningitidis [1] is 0%. Besides, in the assay with Neisseria meningitidis [2], the lowest concentration to inhibit growth (MIC) was 0.016 µg/mL (≈ 0.0457 µM), the MIC50 worked out at 0.19 µg/mL (≈ 0.542 µM) and the MIC90 came out at 0.38 µg/mL (≈ 1.08 µM). The Activity in the assay on Neisseria meningitidis [3] was 1%. For the same compound, the Activity in the assay on Neisseria meningitidis [4] was found to be 99%.

With `O=C(N[C@H](CO)[C@H](O)c1ccc([N+](=O)[O-])cc1)C(Cl)Cl` [CHLORAMPHENICOL], the Activity in the assay on Neisseria meningitidis [1] is on record as 0%. In the assay on Neisseria meningitidis [2], the MIC50 worked out at 0.75 µg/mL (≈ 2.32 µM) and the MIC90 was 1 µg/mL (≈ 3.09 µM). In the assay on Neisseria meningitidis [4], the Activity is 100%.

For the compound `O=C(O)c1cn(C2CC2)c2cc(N3CCNCC3)c(F)cc2c1=O` [CIPROFLOXACIN], the Activity stood at 0% with Neisseria meningitidis [1] and 100% with Neisseria meningitidis [4]. In the assay on Neisseria meningitidis [2], this compound returned an MIC50 of 0.004 µg/mL (≈ 0.0121 µM). The same compound had an MIC90 in the assay with Neisseria meningitidis [2] of 0.004 µg/mL (≈ 0.0121 µM).

On to `CC1(C)S[C@@H]2[C@H](NC(=O)[C@H](N)c3ccccc3)C(=O)N2[C@H]1C(=O)O` [AMPICILLIN], for which the Activity in the assay on Neisseria meningitidis [1] is reported as 1%; in the assay with Neisseria meningitidis [3], 0%; in the assay on Neisseria meningitidis [4], 99%. This compound also gave an MIC50 against Neisseria meningitidis [2] of 0.064 µg/mL (≈ 0.183 µM). The MIC90 in the assay with Neisseria meningitidis [2] amounted to 0.094 µg/mL (≈ 0.269 µM).

In the case of `CN(C)[C@@H]1C(O)=C(C(N)=O)C(=O)[C@@]2(O)C(O)=C3C(=O)c4c(O)cccc4[C@@](C)(O)[C@H]3C[C@@H]12` [TETRACYCLINE], the figures for the Activity in the assay on Neisseria meningitidis [1], in the assay with Neisseria meningitidis [3] and in the assay with Neisseria meningitidis [4] were 0%, 52% and 48%, respectively. The same compound gave an MIC50 against Neisseria meningitidis [2] of 2 µg/mL (≈ 4.5 µM). The compound further yielded an MIC90 against Neisseria meningitidis [2] of 4 µg/mL (≈ 9 µM).

Turning to `CO/N=C(\C(=O)N[C@@H]1C(=O)N2C(C(=O)O)=C(CSc3nc(=O)c(O)nn3C)CS[C@H]12)c1csc(N)n1` [CEFTRIAXONE], the Activity with Neisseria meningitidis [1] is 0%. In the assay on Neisseria meningitidis [2], this compound returned an MIC of less than 0.002 µg/mL, an MIC50 of less than 0.002 µg/mL and an MIC90 of less than 0.002 µg/mL. Further, in the assay with Neisseria meningitidis [4], the Activity amounted to 100%.

Regarding `CC1(C)S[C@@H]2[C@H](NC(=O)Cc3ccccc3)C(=O)N2[C@H]1C(=O)O` [PENICILLIN G], the values for the Activity in the assay on Neisseria meningitidis [1], in the assay on Neisseria meningitidis [3] and in the assay on Neisseria meningitidis [4] were 2%, 0% and 98%, respectively. The same compound showed an MIC50 against Neisseria meningitidis [2] of 0.047 µg/mL (≈ 0.141 µM). The MIC90 against Neisseria meningitidis [2] came out at 0.094 µg/mL (≈ 0.281 µM).

In the case of `CO/N=C(\C(=O)N[C@@H]1C(=O)N2C(C(=O)O)=C(COC(N)=O)CS[C@H]12)c1ccco1` [CEFUROXIME], the figures for the Activity in the assay on Neisseria meningitidis [1], with Neisseria meningitidis [3] and in the assay with Neisseria meningitidis [4] were 1%, 0% and 99%, respectively. In the assay with Neisseria meningitidis [2], this compound had an MIC50 of 0.047 µg/mL (≈ 0.111 µM). This compound yielded an MIC90 in the assay on Neisseria meningitidis [2] of 0.094 µg/mL (≈ 0.221 µM).
